From PubChem BioAssay come the findings set out here.

Experiment [1] in a line: inhibitors of TNFa-induced NFkB p65 translocation, primary screen, imaging, HUVEC, MLSMR starter and 10KST1 sets (AID 438;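 active = inhibition above 20% together with a positive visual image hit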;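 also: compound added about 3h40 before a 20 min TNFalpha stimulation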;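 as to inhibition: signal is the nuclear over cytoplasmic p65 intensity ratio per well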). The settings on record: HUVEC TNFa-induced p65 nuclear translocation; cell count: measured here: nuclei count (cytotoxicity indicator), at 2.08 µM; inhibition: at 2 µM, stronger effect = higher value, 0% TNFa-plus-vehicle, 100% no-TNFa wells.
Experiment [2] can be described thus: inhibitors of mutant huntingtin aggregation, primary screen, imaging, exon1htt(103Q)mCFP cells, high-content imaging (AID 483).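 Also: compound exposure lasted 3 days before fixation.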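 As to nuclei count: percent of the per-plate median nuclei count of sample wells.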 Particulars: exon1htt(103Q)mCFP cell line, aggregate imaging, at 2 µM; inhibition of aggregation: stronger effect = higher value; nuclei count: measured here: cell count, toxicity.
The nature of experiment [3]: inhibitors of E-selectin induction by TNFa, primary screen, imaging, HUVEC, immunofluorescence, MLSMR starter and 10KST1 sets (AID 487;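 active = visually confirmed hit in the image check and inhibition above 20%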;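 as to inhibition: signal is fraction of cell area covered by stained E-selectin grains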;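 as to nuclei count: 100% = median nuclei count of all wells on the same plate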). The settings on record: HUVEC TNFalpha-induced E-selectin immunofluorescence imaging, at 2 µM; inhibition: stronger effect = higher value; nuclei count: measured here: cell number, toxicity.
Experiment [4] addresses Voltage-gated potassium channel subunit beta-2 (Rattus norvegicus) (UniProt P62483). Put plainly: KvBeta enzyme negative modulators, primary screen, biochemical, NADPH fluorescence (AID 622;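 active = fluorescence slope higher than the sample average by over 3 SD, cut at about -0.22 in these data, passing the limit was not always enough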;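 also: slope of raw intensity against log time taken from 70 to 1610 s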). The settings on record: recombinant KvBeta, 4-cyanobenzaldehyde reduction, at 10 µM, stronger effect = higher value.
Experiment [5] has the same target. The experiment in a line: KvBeta positive modulators, primary screen, biochemical, NADPH fluorescence (AID 623;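 active = NADPH fluorescence slope more negative than the mean of all samples by about 3 SD, 99.7% confidence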;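 also: fluorescence intensity change per second fitted from 20 to 320 s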). The settings on record: Recombinant KvBeta, NADPH fluorescence decrease slope, 10 min; at 10 µM; stronger effect = lower value.
For experiment [6], the target named is Muscarinic acetylcholine receptor M4 (Homo sapiens) (UniProt P08173). The experiment in a line: compounds altering M4/GIRK thallium flux, either direction, primary screen, M4 allosteric agonist project, cell-based, HEK293 M4/GIRK, BTC-AM (AID 625;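 active = fluorescence slope after compound addition differing from the mean of all tested samples at 99.7% confidence, mostly higher but some lower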;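 also: thallium influx through GIRK channels coupled to M4 in HEK293 cells with BTC-AM dye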). The settings on record: at 10 µM, actives lie on both sides. The method, boiled down:
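Material – HEK293 cells with M4 receptor and GIRK channels · Buffer or medium – pH 7.3 thallium assay buffer · Doses – one dose, 10 µM final · Timing – cells overnight at 37 °C, BTC-AM loading 1 h, reads 2 min total · Measured by – kinetic fluorescence with BTC-AM dye · Controls – carbachol and DMSO controls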

A short description of experiment [7]: inhibitors of Sendai virus-induced IRF3 signaling, primary screen, TLR/RLR signaling modifier project, cell-based, Sendai virus stimulus, luciferase, 10K MLSCN set (AID 602276;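 active = inhibition at or above 50% at 10 µM; inactive = inhibition below 50%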;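 also: firefly luciferase from ISG56 promoter only with Renilla not read in this screen; 0% = Sendai virus plus DMSO and 100% = medium plus DMSO without virus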). The settings on record: HEK293 RL24 IRF3 luciferase reporter, at 10 µM, stronger effect = higher value. On the technique in general: In a reporter assay the amount or activity of a reporter protein is the signal.

Experiment [8] in a line: inhibitors of poly I:C-induced TLR3 signaling, primary screen, cell-based, poly I:C stimulus, luciferase, 10K MLSCN set (AID 602277;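 active = inhibition of the reporter signal at or above 50%; inactive = inhibition below 50%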). The settings on record: HEK293-TLR3 RL24 IRF3 luciferase reporter, at 10 µM, stronger effect = higher value.

Each structure is given as a SMILES string. The source made the active and inactive calls.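 The calls were made as follows, unless noted: active = visual image review flags a hit and inhibition of aggregation exceeds 20%; inconclusive = visual hit but inhibition at or below 20%; inactive = no hit on visual image review.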

Voltage-gated potassium channel subunit beta-2 (Rattus norvegicus), sequence (P62483 whole entry, looked up): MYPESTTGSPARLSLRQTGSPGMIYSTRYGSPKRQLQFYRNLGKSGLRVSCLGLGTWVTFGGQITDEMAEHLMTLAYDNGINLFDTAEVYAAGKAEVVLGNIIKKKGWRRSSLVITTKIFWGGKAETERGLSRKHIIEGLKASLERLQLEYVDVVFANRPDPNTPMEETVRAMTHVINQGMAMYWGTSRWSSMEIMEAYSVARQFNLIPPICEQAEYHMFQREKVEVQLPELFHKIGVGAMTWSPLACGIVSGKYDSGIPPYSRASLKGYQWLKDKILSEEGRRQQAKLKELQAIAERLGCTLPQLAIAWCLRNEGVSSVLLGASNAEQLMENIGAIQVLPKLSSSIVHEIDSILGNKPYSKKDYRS
Muscarinic acetylcholine receptor M4 (Homo sapiens), sequence (P08173 whole entry, looked up): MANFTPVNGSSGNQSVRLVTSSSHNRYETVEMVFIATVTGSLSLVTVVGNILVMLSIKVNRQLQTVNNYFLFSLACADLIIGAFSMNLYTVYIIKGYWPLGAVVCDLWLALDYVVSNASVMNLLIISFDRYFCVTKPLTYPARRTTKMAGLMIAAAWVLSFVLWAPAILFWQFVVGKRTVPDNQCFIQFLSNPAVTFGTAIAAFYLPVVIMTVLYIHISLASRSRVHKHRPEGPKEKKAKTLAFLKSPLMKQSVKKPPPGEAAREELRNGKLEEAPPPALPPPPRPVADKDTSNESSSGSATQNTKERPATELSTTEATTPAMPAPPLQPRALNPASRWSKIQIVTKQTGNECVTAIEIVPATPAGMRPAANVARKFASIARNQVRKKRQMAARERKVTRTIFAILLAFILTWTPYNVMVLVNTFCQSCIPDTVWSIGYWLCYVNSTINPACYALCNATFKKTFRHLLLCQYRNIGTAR

Take `CCN1CCN(C(=O)c2ccc3c(=O)n(C4CCCC4)c(=S)[nH]c3c2)CC1`: the cell count in experiment [1] is 507. Also, the inhibition in experiment [1] was -4.3% (inactive); in experiment [3], -19.6% (inactive); in experiment [7], -15.8% (inactive); in experiment [8] it was -6.81% (inactive). For the same molecule, the inhibition of aggregation in experiment [2] is 8.5% (inactive). Moreover, the values for the nuclei count in experiment [2] and in experiment [3] were 82.3% and 111%, respectively. For the same molecule, the fluorescence slope was -0.517 (inactive) in experiment [4] and 0.00572 (inactive) in experiment [6]. Further, the NADPH fluorescence slope in experiment [5] was 6.6e-05 (inactive).
Take `CN(CC(=O)N1CCN(c2ccc(F)cc2)CC1)S(=O)(=O)c1ccc(F)cc1`: the cell count in experiment [1] was 389. Also, the inhibition was -5.2% (inactive) in experiment [1], -100% (inactive) in experiment [3], 11.3% (inactive) in experiment [7] and -4.19% (inactive) in experiment [8]. Moreover, the inhibition of aggregation in experiment [2] was -9.8% (inactive). The nuclei count in experiment [2] stood at 103%; in experiment [3], 121%. Further, the values for the fluorescence slope in experiment [4] and in experiment [6] were -0.595 (inactive) and 0.00279 (inactive), respectively. The NADPH fluorescence slope in experiment [5] was -6.1e-05 (inactive).
Consider `Cc1c(/C(O)=C2/C(=O)C(=O)N(CCN3CCOCC3)C2c2cccs2)cnn1-c1ccccc1` (stereo not drawn), for which, in experiment [1], the cell count was 566. Besides, the inhibition was 13.4% (inactive) in experiment [1], 21.8% (inactive) in experiment [3], 2.43% (inactive) in experiment [7] and 21.8% (inactive) in experiment [8]. Moreover, the inhibition of aggregation in experiment [2] is -5% (inactive). Also, the results for the nuclei count in experiment [2] and in experiment [3] were 103% and 97.7%, respectively. Moreover, the fluorescence slope in experiment [4] was -0.502 (inactive); in experiment [6], 0.00361 (inactive). Besides, in experiment [5], the NADPH fluorescence slope is -0.000209 (inactive).
For the molecule `Cc1cc(C)c(-c2cc(C(=O)Nc3c(C)n(C)n(-c4ccccc4)c3=O)[nH]n2)c(O)c1`, the cell count in experiment [1] is 434. Moreover, the inhibition is 1.8% (inactive) in experiment [1], -51.7% (inactive) in experiment [3], 8.55% (inactive) in experiment [7] and 101% (active) in experiment [8]. Further, the inhibition of aggregation in experiment [2] was -1.8% (inactive). The nuclei count worked out at 111% in experiment [2] and 105% in experiment [3]. In addition, the fluorescence slope is -0.585 (inactive) in experiment [4] and 0.00571 (inactive) in experiment [6]. Besides, the NADPH fluorescence slope in experiment [5] was 3.8e-05 (inactive).
For `Cc1cc(NS(=O)(=O)c2ccccc2)n(-c2ccccc2)n1`, in experiment [1], the cell count came to 395. For the same molecule, the inhibition in experiment [1] is 10.8% (inactive); in experiment [3] it was -59.1% (inactive); in experiment [7], -0.656% (inactive); in experiment [8], 28% (inactive). For the same molecule, the inhibition of aggregation in experiment [2] was -18.2% (inactive). For the same molecule, the nuclei count in experiment [2] worked out at 94.7%; in experiment [3], 106%. The fluorescence slope in experiment [4] was -0.544 (inactive); in experiment [6], 0.00508 (inactive). In experiment [5], the NADPH fluorescence slope is -4.8e-05 (inactive).
Take `COc1ccc(CNC(=O)c2cc(-c3ccc(OC)c(OC)c3)on2)cc1`: the cell count in experiment [1] came out at 383. Also, the inhibition in experiment [1] is -7.2% (inactive); in experiment [3], 21.5% (inactive); in experiment [7] it was 15.2% (inactive); in experiment [8], -6.13% (inactive). Further, the inhibition of aggregation in experiment [2] is 2% (inactive). Further, the nuclei count in experiment [2] is 104%; in experiment [3], 110%. The fluorescence slope in experiment [4] was -0.206 (inactive); in experiment [6] it was 0.00919 (inactive). For the same molecule, in experiment [5], the NADPH fluorescence slope was -1.8e-05 (inactive).
Turning to `O=C(COC(=O)c1ccc(NS(=O)(=O)c2ccc3c(c2)OCCO3)cc1)NCC1CCCO1` (stereo not drawn), the cell count in experiment [1] stood at 424. In addition, the inhibition in experiment [1] was -18.3% (inactive); in experiment [3], 1.1% (inactive); in experiment [7] it was 4.88% (inactive); in experiment [8], 19.1% (inactive). The inhibition of aggregation in experiment [2] was 11.2% (inactive). Also, the nuclei count turned out to be 69.5% in experiment [2] and 100% in experiment [3]. The fluorescence slope in experiment [4] is -0.555 (inactive); in experiment [6], 0.00638 (inactive). The NADPH fluorescence slope in experiment [5] was -3.4e-05 (inactive).
As to `Brc1ccc2[nH]ncc2c1`, the cell count in experiment [1] is 364. For the same molecule, the inhibition is 4.4% (inactive) in experiment [1], 13.4% (inactive) in experiment [3], 15.5% (inactive) in experiment [7] and 22.5% (inactive) in experiment [8]. Moreover, the inhibition of aggregation in experiment [2] was 8.2% (inactive). The nuclei count was 91.4% in experiment [2] and 77% in experiment [3]. In addition, the fluorescence slope in experiment [4] was -0.477 (inactive); in experiment [6], 0.00572 (inactive). The NADPH fluorescence slope in experiment [5] is -3.1e-06 (inactive).
On to `COC(=O)c1sc(S(=O)(=O)Nc2ccc3cn[nH]c3c2)c(C(=O)OC)c1C`, for which the cell count in experiment [1] came to 392. Besides, the inhibition in experiment [1] is 1% (inactive); in experiment [3] it was -83.8% (inactive); in experiment [7] it was 13.4% (inactive); in experiment [8], 31.2% (inactive). In experiment [2], the inhibition of aggregation was 23.4% (inactive). Also, the nuclei count was 80% in experiment [2] and 100% in experiment [3]. Moreover, the fluorescence slope was -0.533 (inactive) in experiment [4] and 0.0043 (inactive) in experiment [6]. Further, the NADPH fluorescence slope in experiment [5] is 5.3e-06 (inactive).
Turning to `C[N+]1=C2CCCCCN2C(O)(c2ccccc2)C1` (stereo not drawn), in experiment [1], the cell count was 546. The inhibition in experiment [1] is -3% (inactive); in experiment [3], -1.4% (inactive); in experiment [7], 12.5% (inactive); in experiment [8], 17.2% (inactive). The inhibition of aggregation in experiment [2] is 6.3% (inactive). Further, the results for the nuclei count in experiment [2] and in experiment [3] were 110% and 130%, respectively. The results for the fluorescence slope in experiment [4] and in experiment [6] were -0.56 (inactive) and 0.00533 (inactive), respectively. Moreover, in experiment [5], the NADPH fluorescence slope is -3.1e-05 (inactive).
Regarding `Cc1ccc2c(c1)-c1cc(C)nn1C(c1ccc3c(c1)OCO3)N2` (stereo not drawn), the cell count in experiment [1] turned out to be 651. Moreover, the inhibition in experiment [1] is 4.2% (inactive); in experiment [3], -7.1% (inactive); in experiment [7] it was -4.39% (inactive); in experiment [8], -18.6% (inactive). Further, the inhibition of aggregation in experiment [2] was 16% (inactive). Further, the nuclei count in experiment [2] is 99.1%; in experiment [3] it was 130%. Further, the values for the fluorescence slope in experiment [4] and in experiment [6] were -0.568 (inactive) and 0.00558 (inactive), respectively. The NADPH fluorescence slope in experiment [5] was -2.2e-05 (inactive).
In the case of `COc1ccccc1C(=O)Nc1ccc(S(=O)(=O)N2CCOCC2)cc1`, in experiment [1], the cell count came out at 353. The inhibition in experiment [1] was -6% (inactive); in experiment [3] it was -85.7% (inactive); in experiment [7], 10.8% (inactive); in experiment [8], 0.189% (inactive). The inhibition of aggregation in experiment [2] was 21.1% (inactive). The nuclei count was determined as 61.9% in experiment [2] and 105% in experiment [3]. Further, the fluorescence slope in experiment [4] is -0.571 (inactive); in experiment [6], 0.00422 (inactive). Moreover, the NADPH fluorescence slope in experiment [5] is -5.6e-05 (inactive).
With `COCCNC(=O)c1ccc(Cl)c(Cl)c1`, the cell count in experiment [1] was found to be 283. The inhibition is -9.1% (inactive) in experiment [1], 4.3% (inactive) in experiment [3], -9.14% (inactive) in experiment [7] and -8.45% (inactive) in experiment [8]. Further, the inhibition of aggregation in experiment [2] is -23.9% (inactive). For the same molecule, the nuclei count stood at 119% in experiment [2] and 116% in experiment [3]. The fluorescence slope in experiment [4] is -0.486 (inactive); in experiment [6], 0.00569 (inactive). Also, in experiment [5], the NADPH fluorescence slope was -4.2e-05 (inactive).

A word on the inhibition: it is the drop in the measured response relative to a control, in per cent.
